Tn6 DDE FP = inhibitors of Tn6 peptide binding to human fibrin DD(E). P02675. Fibrin DD(E) TRITC-Tn6 fluorescence polarization displacement. inhibition, % at 8.3 µM. 370,000 compounds, 0.21% hits. AID 720509;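 active = inhibition above a per-campaign cutoff: mean of compounds within control limits plus 3 SD, cut at about 15% in these data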;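 note: 0% = median of all compound wells on the plate and 100% = blocking peptide control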
ABHD4 inh = ABHD4 (mouse) inhibition, primary FP screen; AID 720543; 370,000 compounds, 0.54% hits; Q8VD66; purified mABHD4, FP-Rh probe fluorescence polarization; inhibition, % at 8.92 µM;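 active = inhibition exceeding the mean over every tested compound plus 3 SD, cut at about 30% in these data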;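 note: 0% = plate median of compound wells and 100% = S159A mutant with DMSO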
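Assay system: mouse ABHD4 enzyme, wild type / Also added: fluorescent activity-based probe FP-Rh / Doses: single nominal dose of 8.92 µM, 0.89% DMSO final / Timing: 45 min compound pre-incubation plus 60 min probe step, 25 °C / Signal: FP readout, ex 525 nm / em 598 nm / Control set: S159A mutant/DMSO as 100%, compound-well median as 0%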
TCR-CD3 inh = blocks the human TCR-CD3 interaction | 360,000 compounds, 0.37% hits | AID 651800 | inhibition, % at 9.4 µM | TAMRA-labeled TCR probe fluorescence, biochemical; in the data active = inhibition above about 19%;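 note: recombinant mutant TCR 2C K166C tagged with TAMRA read by polarization; 0% = receptor in buffer alone and 100% = receptor with positive control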
DDE Tn7 FP inh = disrupts Tn7 cyclic peptide binding to fibrin D-Dimer-E complex; FP displacement of FITC-Tn7 peptide from fibrin DD(E); 0% = median of compound wells per plate; inhibition, % at 8.3 µM; 370,000 compounds, 0.13% hits;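 active = inhibition above the mean of compounds falling within the control limits plus 3 SD of them, cut at about 14% in these data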;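 note: 0% = plate median of compound wells and 100% = 10 µM Aha-Tn7 peptide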
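Test system – human fibrin DD(E) · Times – 10 min preincubation, 3 h with tracer, room temperature · Detection – fluorescence polarization of the labelled Tn7 tracer · Measure – percent inhibition normalized to high-control wells · Benchmarks – high control wells with 10 µM unlabelled Aha-Tn7 peptide (full inhibition) · Repeats – singlicate testing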
HTRA1 inhibitor = inhibitors of human serine peptidase HTRA1; inhibition, % at 5.96 µM; Q92743; recombinant HTRA1, FP-rhodamine activity-based probe, fluorescence polarization; AID 504803; 340,000 compounds, 0.5% hits; in the data active = inhibition above about 36%;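 note: 0% = enzyme with DMSO and 100% = wells lacking enzyme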
Target sequence (Q92743 whole entry, looked up): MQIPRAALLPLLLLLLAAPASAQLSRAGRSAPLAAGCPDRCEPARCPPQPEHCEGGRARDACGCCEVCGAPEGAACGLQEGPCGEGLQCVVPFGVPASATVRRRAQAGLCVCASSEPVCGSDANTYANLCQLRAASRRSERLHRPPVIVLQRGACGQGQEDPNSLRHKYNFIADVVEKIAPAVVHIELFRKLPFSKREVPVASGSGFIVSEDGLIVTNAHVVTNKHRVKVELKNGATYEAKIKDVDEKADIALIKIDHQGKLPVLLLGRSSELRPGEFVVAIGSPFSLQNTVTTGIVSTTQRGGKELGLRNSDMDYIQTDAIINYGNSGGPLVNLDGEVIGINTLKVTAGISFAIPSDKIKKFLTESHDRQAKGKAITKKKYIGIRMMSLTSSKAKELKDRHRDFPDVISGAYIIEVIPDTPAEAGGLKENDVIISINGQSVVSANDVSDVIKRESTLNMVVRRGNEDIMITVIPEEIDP
HTRA1 conf = confirmation of human HTRA1 inhibitors; shares compounds with HTRA1 inhibitor; recombinant HTRA1, FP-rhodamine activity-based probe, fluorescence polarization; inhibition, % at 5.96 µM; 1,600 compounds, 66% hits; AID 540248;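 active = mean inhibition over three repeats above a set limit taken from the earlier primary screen, cut at about 37% in these data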;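 note: 0% = HTRA1 with DMSO and 100% = wells lacking HTRA1; inhibitors block probe binding so polarization drops and inhibition rises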
Starred values were filed as active, the others as inactive; nt = not tested or not shown. An excerpt weighted towards active compounds, which were near 1.3% of everything screened.

SMILES | Tn6 DDE FP | ABHD4 inh | TCR-CD3 inh | DDE Tn7 FP inh | HTRA1 inhibitor | HTRA1 conf
Oc1ccc2ccccc2c1C1Nc2cccc3cccc(c23)N1 | nt | nt | nt | nt | 52* | 23
CC(=O)Nc1cc(C(=O)N2CCOCC2)ccc1S(=O)(=O)c1ccc(C)cc1 | 9 | 1 | 6 | 4 | 5 | nt
CCC(=O)Nc1nc2ccc(NC(=O)c3cc(OC)c(OC)c(OC)c3)cc2s1 | -5 | -7 | 0 | 1 | -16 | nt
CC1(C)CCCN(C(=O)c2ccc3c(c2NCCO)C(=O)c2ccccc2C3=O)C1 | 1 | 5 | -17 | -1 | 42* | 39*
COc1ccc(O)c(C(=O)c2cnc3onc(C)c3c2)c1 | -8 | -12 | -4 | -6 | -12 | nt
COc1ccccc1CCn1cnc(-c2ccccc2F)c1CC(C)C | -7 | -7 | -4 | -5 | nt | nt
COc1ccc(CC(=O)Nc2ccc(N(C)C)c3ccccc23)cc1 | -1 | -1 | 3 | 1 | 0 | nt
O=c1[nH][nH]c2cc(=O)n(-c3cccc(C(F)(F)F)c3)nc12 | -2 | 62* | 9 | 5 | 59* | 13
O=C(NC1CCCN(Cc2ccc(Cl)cc2)C1)c1ccoc1 (stereo unspecified) | 8 | 3 | 2 | -2 | -1 | nt
O=C(Oc1c(Cl)cc(Cl)c2cccnc12)c1ccco1 | -1 | 16 | 3 | -3 | 59* | 54*
COCc1cc(C)nc(SCC(=O)c2ccc(O)c(O)c2)c1C#N | 1 | 17 | 4 | 0 | 61* | 50*
O=C(Oc1c(CN2CCOCC2)cc(Cl)c2cccnc12)c1cccs1 | -7 | 7 | -8 | -2 | 44* | 11
COc1ccc2[nH]c(O)c(N=NC(=O)c3ccc(NS(=O)(=O)c4cccs4)cc3)c2c1 | 2 | 29 | 3 | 0 | 45* | 34
Oc1ccc(/C=N/Nc2cccc3cccnc23)c(O)c1 | -4 | 29 | -5 | 7 | 47* | 33
Cc1cc(C)cc(-n2c(C)c3c(C)nnc(C)c3c2C)c1 | 2 | -6 | 5 | -7 | 40* | 12
CCOC(=O)c1nc(Nc2ccc(Nc3ccccc3)cc2)c2ccccc2n1 | 5 | 21 | 2 | 6 | 46* | 60*
NS(=O)(=O)c1ccc2c(c1)C1C=CCC1C(C1CC=CCC1)N2 (stereo unspecified) | -2 | 26 | 1 | 3 | 64* | 38*
O=S(=O)(c1ccc(OCC(O)CN2CCc3ccccc3C2)cc1)N1CCOCC1 (stereo unspecified) | 1 | -3 | 3 | 0 | -3 | nt
O=C(Oc1c(Cl)cc(Cl)c2cccnc12)c1cccs1 | 4 | 15 | -5 | 1 | 45* | 24
Oc1ccc(C[C@H]2CN([C@@H](Cc3ccc(O)cc3)CN3CCC[C@@H]3CN3C(=S)NC[C@@H]3Cc3ccccc3)C(=S)N2CCc2ccccc2)cc1 | 10 | -27 | -2 | 6 | nt | nt
Cc1ccc(O)c(CNCCNCc2cc(C)ccc2O)c1 | -4 | 13 | 4 | 2 | 38* | 53*
O=C(c1ccc(-c2cc(O)c3ncccc3c2)cc1)N1CCNCC1 | 7 | 5 | -7 | -2 | 63* | 50*
Cc1cc(-c2ccccc2)nc(N/N=C/c2ccc(O)cc2O)n1 | -2 | 24 | -2 | 7 | 41* | 75*
NC(=O)c1nsc(C(=O)N(CC(=O)NCc2ccccc2)c2cccc(F)c2)c1N | -10 | -8 | -6 | 0 | -8 | nt
CC1(C)CC(=O)C=C(c2ccc(-c3cnn(Cc4ccccc4)c3)cc2)C1=O | 3 | -3 | -5 | 5 | -23 | nt
SMILES | Tn6 DDE FP | ABHD4 inh | TCR-CD3 inh | DDE Tn7 FP inh | HTRA1 inhibitor | HTRA1 conf
CC(=O)Nc1ccc(OC(=O)CC2SC(=O)NC2=O)cc1 (stereo unspecified) | -2 | -1 | 6 | -3 | 4 | nt
C=CCOc1ccc(C2OC34CCCCC3C(C#N)(C#N)C2(C#N)C(=N)O4)cc1 (stereo unspecified) | nt | nt | nt | nt | 38* | -3
Cc1ccc(NC(=O)C2CCN(S(=O)(=O)c3ccc4c(c3)NC(=O)C(C)S4)CC2)c(Cl)c1 (stereo unspecified) | 0 | -4 | 8 | -2 | -26 | nt
O=C1C(C=Nc2ccccc2)=C(O)c2ccccc21 | 6 | 5 | 5 | 6 | -4 | nt
Cc1ccc(N(C)C)cc1 | 7 | -2 | 0 | 6 | nt | nt
COc1ccc(NC(C)=O)cc1CNC(=O)CN1CCOCC1 | 4 | 0 | -2 | -3 | 0 | nt
